In ChEMBL document CHEMBL2384907, “Identification of substituted pyrimido[5,4-b]indoles as selective Toll-like receptor 4 ligands” (J Med Chem, 2013):

Columns and labels:
Type in all cases: cell-based
[1] = biological target: Toll-like receptor 4 (Homo sapiens) (UniProt O00206); experiment: Activation of TLR4 in human PBMC cells assessed as AUC of IL8 release at 10 uM after 18 hrs by ELISA relative to N-cyclohexyl-2-(4-oxo-3-phenyl-4,5-dihydro-3H-pyrimido[5,4-b]indol-2-ylthio)acetamide
Procedure, shortened: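 Human PBMC from buffy coats, 1 × 10^6/mL in complete RPMI, 18 h at 37 °C, 5% CO2 with compound at 10 μM; IL-8 in supernatant by ELISA, normalized to reference hit set at 100. LPS 10 ng/mL positive control.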

[2] = biological target: T1, Toll-like receptor 4 (Mus musculus) (UniProt Q9QUK6); experiment: Activation of mouse TLR4 transfected in HEK293 cells after 18 hrs by SEAP assay relative to N-cyclohexyl-2-(4-oxo-3-phenyl-4,5-dihydro-3H-pyrimido[5,4-b]indol-2-ylthio)acetamide
T1 sequence (whole entry): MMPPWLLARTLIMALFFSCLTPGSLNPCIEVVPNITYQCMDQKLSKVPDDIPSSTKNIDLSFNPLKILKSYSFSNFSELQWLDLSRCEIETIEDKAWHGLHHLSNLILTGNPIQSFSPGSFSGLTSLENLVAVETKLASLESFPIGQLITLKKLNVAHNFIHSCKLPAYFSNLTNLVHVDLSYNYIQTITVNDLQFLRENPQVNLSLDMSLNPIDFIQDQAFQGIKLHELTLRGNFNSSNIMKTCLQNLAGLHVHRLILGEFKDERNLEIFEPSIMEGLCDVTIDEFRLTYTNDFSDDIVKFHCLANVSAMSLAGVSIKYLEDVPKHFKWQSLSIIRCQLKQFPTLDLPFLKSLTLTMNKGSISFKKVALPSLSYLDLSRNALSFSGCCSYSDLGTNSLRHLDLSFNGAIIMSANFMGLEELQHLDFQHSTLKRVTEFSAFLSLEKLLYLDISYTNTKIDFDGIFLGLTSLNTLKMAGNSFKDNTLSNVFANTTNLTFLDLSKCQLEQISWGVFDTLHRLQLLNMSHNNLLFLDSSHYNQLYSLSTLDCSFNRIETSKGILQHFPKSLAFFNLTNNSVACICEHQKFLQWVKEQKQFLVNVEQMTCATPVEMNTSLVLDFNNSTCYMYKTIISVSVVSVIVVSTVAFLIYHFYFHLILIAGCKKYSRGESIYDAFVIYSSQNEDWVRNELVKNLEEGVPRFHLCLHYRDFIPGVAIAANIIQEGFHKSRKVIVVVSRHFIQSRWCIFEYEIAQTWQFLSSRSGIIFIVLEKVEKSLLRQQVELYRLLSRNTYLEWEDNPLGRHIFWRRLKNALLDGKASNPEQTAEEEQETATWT
Procedure, shortened: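 Mouse TLR4 HEK-Blue cells (2.5 × 10^4/well) given titrated doses 312 nM–10 μM for 18 h, 0.5% DMSO vehicle; SEAP at 630 nm. Percent-activity curves, AUC by trapezoid method, normalized to reference hit set at 100. LPS 10 ng/mL control.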

[3] = biological target: Toll-like receptor 4 (Homo sapiens) (UniProt O00206); experiment: Activation of human TLR4 transfected in HEK293 cells after 18 hrs by SEAP assay relative to N-cyclohexyl-2-(4-oxo-3-phenyl-4,5-dihydro-3H-pyrimido[5,4-b]indol-2-ylthio)acetamide; design: concentration or dose not given beside the values
Procedure, shortened: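 Human TLR4 HEK-Blue cells (2.5 × 10^4/well) given compound at 10 μM for 18 h, 0.5% DMSO vehicle; SEAP in supernatant read at 630 nm, normalized to reference hit set at 100. LPS 10 ng/mL positive control.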

[4] = biological target: T1, Toll-like receptor 4 (Mus musculus); experiment: Activation of TLR4 in C57BL/6 mouse BMDC cells assessed as AUC of IP10 release at 5 uM after 18 hrs by ELISA relative to N-cyclohexyl-2-(4-oxo-3-phenyl-4,5-dihydro-3H-pyrimido[5,4-b]indol-2-ylthio)acetamide
[5] = biological target: T1, Toll-like receptor 4 (Mus musculus); experiment: Activation of TLR4 in C57BL/6 mouse BMDC cells assessed as AUC of IL6 release after 18 hrs by ELISA relative to N-cyclohexyl-2-(4-oxo-3-phenyl-4,5-dihydro-3H-pyrimido[5,4-b]indol-2-ylthio)acetamide
Procedure, shortened: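 C57BL/6 bone marrow DC, 10^5 cells/well in RPMI-10% FCS, 18 h at 37 °C with titrated doses 312 nM–10 μM; supernatant IL-6 by ELISA. Each curve converted to percent activity (background subtracted, plate-adjusted), AUC by trapezoid method, normalized to reference hit set at 100 per experiment. LPS 10 ng/mL positive control; 0.5% DMSO vehicle.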

Chain of Toll-like receptor 4 (Homo sapiens) (O00206 whole entry): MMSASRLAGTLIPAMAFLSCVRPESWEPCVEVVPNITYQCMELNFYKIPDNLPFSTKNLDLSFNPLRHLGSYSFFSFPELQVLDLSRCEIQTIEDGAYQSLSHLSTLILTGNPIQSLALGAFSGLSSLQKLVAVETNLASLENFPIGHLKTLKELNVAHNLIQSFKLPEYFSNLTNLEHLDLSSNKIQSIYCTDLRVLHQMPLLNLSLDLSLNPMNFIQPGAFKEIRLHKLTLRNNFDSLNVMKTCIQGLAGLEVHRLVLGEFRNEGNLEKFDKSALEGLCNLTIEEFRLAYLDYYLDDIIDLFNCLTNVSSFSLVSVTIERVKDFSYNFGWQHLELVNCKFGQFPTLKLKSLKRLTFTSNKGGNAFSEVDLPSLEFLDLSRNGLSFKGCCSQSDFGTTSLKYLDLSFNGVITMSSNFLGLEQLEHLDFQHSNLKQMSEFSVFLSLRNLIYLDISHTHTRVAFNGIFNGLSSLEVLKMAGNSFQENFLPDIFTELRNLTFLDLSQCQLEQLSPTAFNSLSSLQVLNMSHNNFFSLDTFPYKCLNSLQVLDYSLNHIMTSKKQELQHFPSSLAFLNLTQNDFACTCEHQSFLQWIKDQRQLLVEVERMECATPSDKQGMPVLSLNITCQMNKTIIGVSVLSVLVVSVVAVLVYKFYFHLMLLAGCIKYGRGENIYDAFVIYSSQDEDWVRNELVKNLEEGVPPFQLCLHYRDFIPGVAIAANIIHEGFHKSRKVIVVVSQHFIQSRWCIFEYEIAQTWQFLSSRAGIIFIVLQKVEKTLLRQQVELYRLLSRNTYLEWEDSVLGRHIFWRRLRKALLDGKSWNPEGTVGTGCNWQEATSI

Row | SMILES | Activity [1] [%] | Activity [2] [%] | Activity [3] [%] | Activity [4] [%] | Activity [5] [%]
1 | O=C(CSc1nc2c([nH]c3ccccc32)c(=O)n1-c1ccccc1)NC1CCCCCC1 | 118 | 99 | 100 | 107 | 126
2 | O=C(CSc1nc2c([nH]c3ccccc32)c(=O)n1-c1ccccc1)Nc1ccc(F)cc1 | 107 | 81 | 108 | 70 | 103
3 | CCCC(C)NC(=O)CSc1nc2c([nH]c3ccccc32)c(=O)n1-c1ccccc1 (stereo not given) | 6 | 17 | 13 | 55 | 12
4 | CCCCCCNC(=O)CSc1nc2c([nH]c3ccccc32)c(=O)n1-c1ccccc1 | 7 | 4 | 8 | < 1 | < 1
5 | O=C(CSc1nc2c([nH]c3ccccc32)c(=O)n1-c1ccccc1)NC1CCCC1 | 5 | 28 | 23 | 52 | 53
6 | Cc1ccc(-n2c(SCC(=O)NC3CCCCC3)nc3c([nH]c4ccccc43)c2=O)cc1 | 6 | 2 | 2 | < 1 | < 1
7 | CCCCCNC(=O)CSc1nc2c([nH]c3ccccc32)c(=O)n1-c1ccccc1 | 25 | 42 | 23 | 40 | 40
8 | NC(=O)Cn1c2ccccc2c2nc(SCC(=O)NC3CCCCC3)n(-c3ccccc3)c(=O)c21 | 4 | 8 | 11 | 1 | 1
9 | O=C(CSc1nc2c([nH]c3ccccc32)c(=O)n1-c1ccccc1)NC1CCNCC1 | 17 | < 1 | < 1 | < 1 | < 1
10 | CCCCCn1c2ccccc2c2nc(SCC(=O)NC3CCCCC3)n(-c3ccccc3)c(=O)c21 | 1 | 6 | 11 | < 1 | 5
11 | CCNC(=O)CSc1nc2c([nH]c3ccccc32)c(=O)n1-c1ccccc1 | 4 | < 1 | 8 | < 1 | < 1
12 | COC(=O)CCCn1c2ccccc2c2nc(SCC(=O)NC3CCCCC3)n(-c3ccccc3)c(=O)c21 | 124 | 9 | 19 | 19 | 4
13 | CC(C)CCNC(=O)CSc1nc2c([nH]c3ccccc32)c(=O)n1-c1ccccc1 | 53 | 56 | 38 | 62 | 61
14 | O=C(CSc1nc2c([nH]c3ccccc32)c(=O)n1-c1ccc2ccccc2c1)NC1CCCCC1 | < 1 | 6 | 3 | < 1 | 3
15 | CCC(C)CCNC(=O)CSc1nc2c([nH]c3ccccc32)c(=O)n1-c1ccccc1 (stereo not given) | 23 | 29 | 17 | 45 | 30
16 | CC(C)(C)NC(=O)CSc1nc2c([nH]c3ccccc32)c(=O)n1-c1ccccc1 | 5 | < 1 | 6 | < 1 | < 1
17 | O=C(CSc1nc2c([nH]c3ccccc32)c(=O)n1-c1ccc(F)cc1)NC1CCCCC1 | 5 | 41 | 51 | 72 | 48

Row | SMILES | Activity [1] [%] | Activity [2] [%] | Activity [3] [%] | Activity [4] [%] | Activity [5] [%]
18 | O=C(CSc1nc2c([nH]c3ccccc32)c(=O)n1-c1ccccc1)NC1CCC1 | 19 | 18 | 32 | 66 | 35
19 | CCCCNC(=O)CSc1nc2c([nH]c3ccccc32)c(=O)n1-c1ccccc1 | 29 | 31 | 32 | 61 | 49
20 | O=C(CSc1nc2c([nH]c3ccccc32)c(=O)n1-c1ccccc1)Nc1ccc2ccccc2c1 | < 1 | 2 | 21 | < 1 | < 1
21 | O=C(CSc1nc2c([nH]c3ccccc32)c(=O)n1-c1ccccc1)Nc1ccc2cn[nH]c2c1 | 7 | < 1 | < 1 | < 1 | 3
22 | O=C(CSc1nc2c3ccccc3nc-2c(O)n1-c1ccccc1)NCC1CCCO1 (stereo not given) | 8 | 21 | 13 | 54 | < 23
23 | O=C(CSc1nc2c([nH]c3ccccc32)c(=O)n1-c1ccccc1)Nc1ccccc1 | 15 | 21 | 31 | 44 | 11
24 | CCCCCCCCCCCCn1c2ccccc2c2nc(SCC(=O)NC3CCCCC3)n(-c3ccccc3)c(=O)c21 | < 1 | 4 | 10 | < 1 | < 1
25 | O=C(CSc1nc2c([nH]c3ccccc32)c(=O)n1C1CCCCC1)NC1CCCC1 | 14 | 19 | 33 | 47 | 47
26 | O=C(CSc1nc2c([nH]c3ccccc32)c(=O)n1-c1ccccc1)Nc1nccs1 | 5 | 2 | 12 | < 1 | 1
27 | CN(C(=O)CSc1nc2c3ccccc3n(C)c2c(=O)n1-c1ccccc1)C1CCCCC1 | 5 | 1 | < 1 | < 1 | < 1
28 | CCC(CC)NC(=O)CSc1nc2c([nH]c3ccccc32)c(=O)n1-c1ccccc1 | < 1 | 8 | 11 | 26 | < 10
29 | CCCCCCCC/C=C\CCCCCCCC(=O)OC[C@H](COP(=O)(O)OCCNC(=O)CSc1nc2c([nH]c3ccccc32)c(=O)n1-c1ccccc1)OC(=O)CCCCCCC/C=C\CCCCCCCC | < 1 | < 1 | < 1 | < 1 | < 1
30 | O=C(CSc1nc2c([nH]c3ccccc32)c(=O)n1-c1ccccc1)NCc1ccco1 | 15 | 5 | 27 | 26 | 18
31 | O=C(CSc1nc2c([nH]c3ccccc32)c(=O)n1C1CCCCC1)NC1CCCCC1 | 27 | 56 | 40 | 61 | 71
32 | O=C(CSc1nc2c([nH]c3ccccc32)c(=O)n1-c1ccccc1)Nc1cccc(F)c1 | 13 | 11 | 39 | 45 | 14
33 | CC(C)CNC(=O)CSc1nc2c([nH]c3ccccc32)c(=O)n1-c1ccccc1 | 11 | 24 | 21 | 53 | 44
34 | O=C(CSc1nc2c([nH]c3ccccc32)c(=O)n1-c1ccccc1)Nc1ccccc1F | 61 | 43 | 71 | 54 | 36
